# Test results from ChEMBL document CHEMBL1921679, “Synthesis and biological evaluation of novel pyrimidine derivatives as sub-micromolar affinity ligands of GalR2” (Bioorg Med Chem Lett, 2011).
# Tests used:
# [1] = target: T1, Galanin receptor type 2 (Homo sapiens, UniProt O43603); test: Displacement of [125I]galanin from GalR2 at 100 uM by gamma counting
# T1 sequence (O43603 whole entry): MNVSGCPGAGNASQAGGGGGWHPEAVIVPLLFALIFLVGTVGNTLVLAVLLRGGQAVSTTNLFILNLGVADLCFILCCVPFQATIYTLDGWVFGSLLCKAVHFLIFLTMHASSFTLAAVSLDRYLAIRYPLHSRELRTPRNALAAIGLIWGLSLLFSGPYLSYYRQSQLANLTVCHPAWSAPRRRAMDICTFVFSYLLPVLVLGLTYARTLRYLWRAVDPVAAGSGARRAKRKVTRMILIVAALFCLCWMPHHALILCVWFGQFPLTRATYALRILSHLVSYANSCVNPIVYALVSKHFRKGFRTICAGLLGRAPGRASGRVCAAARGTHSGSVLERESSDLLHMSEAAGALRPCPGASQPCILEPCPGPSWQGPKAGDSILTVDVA
# [2] = target: T2, Galanin receptor type 1 (Homo sapiens, UniProt P47211); test: Displacement of [125I]galanin from GalR1 at 100 uM by gamma counting
# T2 sequence (P47211 whole entry): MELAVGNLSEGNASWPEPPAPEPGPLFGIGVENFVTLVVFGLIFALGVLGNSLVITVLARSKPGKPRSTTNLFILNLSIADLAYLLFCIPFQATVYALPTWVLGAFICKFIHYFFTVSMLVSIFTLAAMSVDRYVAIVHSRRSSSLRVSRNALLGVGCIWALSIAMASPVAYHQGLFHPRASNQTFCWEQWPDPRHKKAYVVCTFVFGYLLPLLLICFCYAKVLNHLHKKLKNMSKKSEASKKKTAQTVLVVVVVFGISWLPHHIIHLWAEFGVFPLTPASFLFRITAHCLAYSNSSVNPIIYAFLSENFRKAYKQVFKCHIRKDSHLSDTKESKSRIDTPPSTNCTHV
# [3] = target: T3, Galanin receptor type 2 (Homo sapiens) (UniProt O43603); test: Displacement of [125I]galanin from GalR2 at 1 uM by gamma counting
# T3 sequence (whole entry): T1 sequence (O43603 whole entry)
# Outline: (§1)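 Single-point screen at 1 and 10 μM, in duplicate, with two screens per receptor. Final 125I porcine galanin was 0.1 nM (GalR1) or 0.15 nM (GalR2). Incubation 1 h, room temperature. Filtration through PEI-treated glass fibre, cold PBS/Triton washes, γ-counting.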
# [4] = target: T1, Galanin receptor type 2; test: Displacement of [125I]galanin from GalR2 by gamma counting
# Outline: (§2)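 Full-curve competition over 10 nM–100 μM, with a rat galanin control on every plate. Compounds were diluted in 20% DMSO. Membranes were GalR1 2.5 μg or GalR2 5 μg, with 125I porcine galanin at 0.1 nM (GalR1) or 0.15 nM (GalR2), 1 h at room temperature. Filtration, washing and γ-counting followed. IC50 came from a nonlinear one-site competition fit, reported only when the curve bottom fell below 35% of total binding.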
# [5] = target: T2, Galanin receptor type 1; test: Displacement of [125I]galanin from GalR1 by gamma counting; outline: as §2
# [6] = target: T3, Galanin receptor type 2 (Homo sapiens); test: Displacement of [125I]galanin from GalR2 at 10 uM by gamma counting; outline: as §1
Compound,IC50 [1],IC50 [2],inhibition [3],IC50 [4],IC50 [5],inhibition [6]
COc1ccc(Nc2nc(Nc3ccc(OC)c(F)c3)cc(N3CCCCC3C)n2)cc1 (stereo not drawn),Not Active,Not Active,–,–,–,–
Cc1ccc(C)c(Nc2cc(N3CCCCC3)nc(N3CCCN(c4ncccc4C(F)(F)F)CC3)n2)c1,–,–,> 50%,2.08 µM,3.9 µM,> 50%
FC(F)Oc1cccc(Nc2cc(Nc3ccccc3)nc(N3CCCCC3)n2)c1,–,–,> 50%,4.15 µM,6.9 µM,> 50%
Cc1ccc(C)c(Nc2cc(Nc3ccccc3)nc(N3CCCCC3)n2)c1,–,Not Active,> 50%,4.57 µM,–,> 50%
COc1ccc(Nc2nc(NCc3cccc(C(F)(F)F)c3)cc(N3CCCCC3)n2)cc1,–,Not Active,> 50%,1.93 µM,–,> 50%
COc1ccc(Nc2nc(Nc3ccc(OC)c(F)c3)cc(N3CCCC3)n2)cc1,Not Active,Not Active,–,–,–,–
CCN(CC)c1cc(Nc2ccc(OC)c(F)c2)nc(Nc2ccc(OC)cc2)n1,–,Not Active,> 50%,2.85 µM,–,> 50%
FC(F)(F)Oc1cccc(Nc2cc(Nc3ccccc3)nc(N3CCCCC3)n2)c1,–,–,> 50%,6.62 µM,34.9 µM,> 50%
FC(F)(F)Oc1ccc(Nc2cc(Nc3ccccc3)nc(N3CCCCC3)n2)cc1,Not Active,Not Active,–,–,–,–
COc1ccc(Nc2cc(Nc3ccc(OC)cc3)nc(N3CCCC3)n2)cc1,–,Not Active,> 50%,8.04 µM,–,> 50%
COc1ccc(Nc2cc(Nc3cccc(OC)c3)nc(NC3CCCCC3)n2)cc1,–,–,> 50%,1.75 µM,5.62 µM,> 50%
COc1ccc(Nc2cc(Nc3ccccc3)nc(N3CCCCC3)n2)cc1F,–,–,> 50%,8.65 µM,6.77 µM,> 50%
COc1ccc(Nc2cc(N3CCCCC3)nc(N3CCCN(c4ncccc4C(F)(F)F)CC3)n2)cc1,–,–,> 50%,1.92 µM,3.35 µM,> 50%
COc1ccc(Nc2nc(NCC3CCCCC3)cc(Nc3ccc(OC)c(F)c3)n2)cc1,Not Active,–,> 50%,–,3.84 µM,> 50%
COc1ccc(Nc2cc(Nc3ccc(OC(F)F)cc3)nc(NC3CCCCC3)n2)cc1,–,–,> 50%,12.5 µM,27.5 µM,> 50%
COc1ccc(Nc2nc(Nc3ccc(OC)c(F)c3)cc(N3CCN(c4ncccn4)CC3)n2)cc1,Not Active,–,–,–,3.84 µM,–
COc1ccc(Nc2nc(Nc3ccc(OC)c(F)c3)cc(N3CCC(C)CC3)n2)cc1,Not Active,Not Active,–,–,–,–
COc1ccc(Nc2nc(Nc3ccc(OC(F)F)cc3)cc(N3CCCCC3)n2)cc1,Not Active,Not Active,–,–,–,–
COc1ccc(Nc2cc(N3CCCCC3)nc(N3CCCN(c4ncccc4C(F)(F)F)CC3)n2)cc1F,–,–,> 50%,2.03 µM,6.32 µM,> 50%
COc1ccc(Nc2nc(Nc3ccc(F)c(Cl)c3)cc(N3CCCCC3)n2)cc1,–,Not Active,> 50%,4.18 µM,–,> 50%
COc1ccc(Nc2nc(Nc3ccc(C)cc3C)cc(N3CCCCC3)n2)cc1,–,Not Active,> 50%,1.18 µM,–,> 50%
COc1ccc(Nc2nc(Nc3ccc(OC)c(F)c3)cc(N3CCCN(C(=O)OC(C)(C)C)CC3)n2)cc1,–,–,> 50%,9.07 µM,2.82 µM,> 50%
COc1ccc(Nc2nc(Nc3ccc(OC)c(F)c3)cc(N3CCC(N4CCCCC4)CC3)n2)cc1,Not Active,–,–,–,16 µM,–
COc1ccc(Nc2nc(Nc3ccc(OC)c(F)c3)cc(N3CCCC(C)C3)n2)cc1 (stereo not drawn),–,–,> 50%,1.34 µM,6.78 µM,> 50%
FC(F)Oc1ccc(Nc2cc(Nc3ccccc3)nc(N3CCCCC3)n2)cc1,–,Not Active,> 50%,3.38 µM,–,> 50%
COc1ccc(Nc2cc(N3CCN(c4ccccc4)CC3)nc(N3CCCC3)n2)cc1,–,–,> 50%,3.4 µM,12.8 µM,> 50%
COc1ccc(Nc2nc(Nc3ccc(OC)c(F)c3)cc(N3CCN(c4ccccc4)CC3)n2)cc1,–,–,> 50%,24.9 µM,6.82 µM,> 50%
c1ccc(Nc2cc(NCc3ccc4c(c3)OCO4)nc(N3CCCCC3)n2)cc1,–,Not Active,> 50%,3.69 µM,–,> 50%

# Now from value to compound:
IC50 [1],IC50 [2],inhibition [3],IC50 [4],IC50 [5],inhibition [6],Compound
–,–,> 50%,0.56 µM,1.3 µM,> 50%,Cc1c(F)cccc1Nc1cc(N2CCCCC2)nc(N2CCCN(c3ncccc3C(F)(F)F)CC2)n1
–,–,> 50%,0.55 µM,6.82 µM,> 50%,COc1ccc(Nc2cc(Nc3cccc(OC(F)(F)F)c3)nc(NC3CCCCC3)n2)cc1
–,Not Active,> 50%,0.44 µM,–,> 50%,COc1ccc(Nc2nc(Nc3cc(C)ccc3C)cc(N3CCCCC3)n2)cc1
–,Not Active,> 50%,0.43 µM,–,> 50%,COc1ccc(Nc2nc(Nc3ccc(OC)c(F)c3)cc(N3CCCCC3)n2)cc1
–,Not Active,> 50%,0.54 µM,–,> 50%,COc1ccc(Nc2nc(Nc3cccc(OC(F)F)c3)cc(N3CCCCC3)n2)cc1
–,–,> 50%,1.06 µM,5.93 µM,> 50%,COc1ccc(Nc2cc(Nc3ccc(OC(F)(F)F)cc3)nc(NC3CCCCC3)n2)cc1
–,Not Active,> 50%,0.33 µM,–,> 50%,COc1ccc(Nc2nc(Nc3ccc(OC(F)(F)F)cc3)cc(N3CCCCC3)n2)cc1
–,–,> 50%,0.77 µM,5.48 µM,> 50%,COc1ccc(Nc2nc(Nc3ccc(OC)c(F)c3)cc(N3CCCCCC3)n2)cc1
–,–,> 50%,1.09 µM,8.59 µM,> 50%,COc1ccc(Nc2cc(Nc3ccccc3)nc(N3CCCCC3)n2)cc1
–,Not Active,> 50%,0.38 µM,–,> 50%,COc1ccc(Nc2nc(Nc3cccc(F)c3C)cc(N3CCCCC3)n2)cc1
–,–,> 50%,0.77 µM,5.03 µM,> 50%,COc1ccc(Nc2cc(Nc3cccc(OC(F)F)c3)nc(NC3CCCCC3)n2)cc1
–,Not Active,> 50%,0.38 µM,–,> 50%,COc1ccc(Nc2nc(Nc3cccc(OC(F)(F)F)c3)cc(N3CCCCC3)n2)cc1
–,Not Active,> 50%,0.98 µM,–,> 50%,COc1ccc(Nc2nc(Nc3ccc(F)cc3C)cc(N3CCCCC3)n2)cc1
–,Not Active,> 50%,0.78 µM,–,> 50%,COc1ccc(Nc2nc(Nc3ccc(C(F)(F)F)cc3)cc(N3CCCCC3)n2)cc1
–,–,> 50%,0.93 µM,4.6 µM,> 50%,COc1ccc(Nc2cc(Nc3cccc(OC)c3)nc(N3CCCC3)n2)cc1
